The values below come from ChEMBL document CHEMBL2331200, “Synthesis and bioevaluation of [(18)F]4-fluoro-m-hydroxyphenethylguanidine ([(18)F]4F-MHPG): a novel radiotracer for quantitative PET studies of cardiac sympathetic innervation” (Bioorg Med Chem Lett, 2013).

Data set [1] is described as follows: Biodistribution in iv dosed rhesus monkey liver. It counts as ADME, organism-based, Macaca mulatta. The settings on record: in vivo. In a few lines: (§1)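 Dynamic PET imaging of a single nonhuman primate after injection of the 18F tracer. Regional heart, liver and lung activity was read from the images. Heart-to-blood activity ratios were taken at 80–90 min post-injection.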

A short description of data set [2]: Biodistribution in iv dosed rhesus monkey heart. It counts as ADME, organism-based, Macaca mulatta. The following applies: in vivo. In a few lines: as §1
Data set [3] is described as follows: Biodistribution in iv dosed rhesus monkey lungs. In kind it is ADME, organism-based, Macaca mulatta, Lung. The settings on record: in vivo. In a few lines:
as §1

Data set [4] can be described thus: Biodistribution in iv dosed rhesus monkey left ventricle. The following applies: in vivo. It counts as ADME, organism-based, Macaca mulatta, Heart left ventricle. The gist of the method: as §1
Data set [5] concerns Heart. As to the kind of experiment: Drug uptake in rat heart assessed as neuronal uptake rate per gram of wet weight after 10 mins constant infusion measured up to 140 mins. It counts as ADME, tissue-based. The following applies: ex_vivo. In a few lines: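 Isolated working rat heart with uptake-2 blocked by 54 μM corticosterone in the perfusion buffer. Radiotracer was infused for 10 min at constant perfusate concentration to give the neuronal uptake rate Kup (ml/min/g wet).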

`C[C@H](N[11CH3])[C@H](O)c1cccc(O)c1`: in data set [1], the Drug uptake result is reported as “Active”.

Regarding `N=C(N)NCCc1ccc([18F])c(O)c1`, the Drug uptake result in data set [2] is given as “Active”; in data set [3], “Not Active”; in data set [1], “Active”; in data set [4], “Active”. Turning to `N=C(N)NCc1ccc([18F])cc1`, in data set [5], the Drug uptake amounted to 1.2 mL/min/g. As for `N=C(N)NCc1cccc([123I])c1` [IOBENGUANE I 123], the Drug uptake result in data set [1] is “Active”.
